# Assay results: article PMC8548355 (Medicinal Chemistry Research, 2021)
# Experiments:
# E. coli ATCC 25922 = assay: MIC by broth microdilution against E. coli ATCC 25922; type: cell-based; settings: Escherichia coli, ATCC25922, read-out: MIC against E. coli ATCC 25922
# S. aureus ATCC 29213 [1] = assay: MIC by broth microdilution against S. aureus ATCC 29213; type: cell-based, Staphylococcus aureus; settings: Staphylococcus aureus, ATCC29213, read-out: MIC against S. aureus ATCC 29213, broth microdilution, 37 °C, 16–18 h
# K. pneumoniae BAA 1705 = assay: MIC by broth microdilution against K. pneumoniae BAA 1705; type: cell-based; settings: Klebsiella pneumoniae, BAA1705, read-out: MIC against K. pneumoniae BAA 1705
# A. baumannii BAA 1605 = assay: MIC by broth microdilution against A. baumannii BAA 1605; type: cell-based; settings: Acinetobacter baumannii, BAA1605, read-out: MIC against A. baumannii BAA 1605
# Vero cells (ATCC CCL-81) = assay: Cell cytotoxicity assay; type: cell-based; settings: CC50 Vero cells / MIC S. aureus ATCC 29213
# MRSA NRS 10100 = assay: MIC against clinical MRSA isolate NRS 10100; type: cell-based; settings: Staphylococcus aureus, MRSA|NRS10100, read-out: MIC against MRSA NRS 10100
# MRSA NRS 10119 = assay: MIC against clinical MRSA isolate NRS 10119; type: cell-based; settings: Staphylococcus aureus, MRSA|NRS10119, read-out: MIC against MRSA NRS 10119
# MRSA NRS 10129 = assay: MIC against clinical MRSA isolate NRS 10129; type: cell-based; settings: Staphylococcus aureus, MRSA|NRS10129, read-out: MIC against MRSA NRS 10129
# MRSA NRS 10186 = assay: MIC against clinical MRSA isolate NRS 10186; type: cell-based; settings: Staphylococcus aureus, MRSA|NRS10186, read-out: MIC against MRSA NRS 10186
# MRSA NRS 10191 = assay: MIC against clinical MRSA isolate NRS 10191; type: cell-based; settings: Staphylococcus aureus, MRSA|NRS10191, read-out: MIC against MRSA NRS 10191
# MRSA NRS 10192 = assay: MIC against clinical MRSA isolate NRS 10192; type: cell-based; settings: Staphylococcus aureus, MRSA|NRS10192, read-out: MIC against MRSA NRS 10192
# MRSA NRS 10193 = assay: MIC against clinical MRSA isolate NRS 10193; type: cell-based; settings: Staphylococcus aureus, MRSA|NRS10193, read-out: MIC against MRSA NRS 10193
# MRSA NRS 10194 = assay: MIC against clinical MRSA isolate NRS 10194; type: cell-based; settings: Staphylococcus aureus, MRSA|NRS10194, read-out: MIC against MRSA NRS 10194
# MRSA NRS 10198 = assay: MIC against clinical MRSA isolate NRS 10198; type: cell-based; settings: Staphylococcus aureus, MRSA|NRS10198, read-out: MIC against MRSA NRS 10198
# VRSA VRS 1 = assay: MIC against clinical VRSA isolate VRS 1; type: cell-based; settings: Staphylococcus aureus, read-out: MIC against VRSA VRS 1
# VRSA VRS 4 = assay: MIC against clinical VRSA isolate VRS 4; type: cell-based; settings: Staphylococcus aureus, read-out: MIC against VRSA VRS 4
# VRSA VRS 12 = assay: MIC against clinical VRSA isolate VRS 12; type: cell-based; settings: Staphylococcus aureus, read-out: MIC against VRSA VRS 12
# S. aureus ATCC 29213 [2] = assay: Drug interaction of 22 with FDA-approved drugs, checkerboard method; type: cell-based, Staphylococcus aureus; settings: for MIC of drug in the presence of “22” “B”: S. aureus ATCC 29213, checkerboard, in combination with 22; for MIC: Staphylococcus aureus, ATCC29213, 24 h, read-out: MIC (drug alone); for Inference (drug interaction): combination of 22 with the drug, S. aureus ATCC 29213
# S. aureus = settings: similar activity to 20–23; cited from earlier work
# S. aureus ATCC 29213 [3] = assay: Time–kill kinetics; type: cell-based, Staphylococcus aureus; settings: 24 h; for cfu reduction in time–kill kinetics: 10× MIC
# Procedure, shortened: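 Bacteria diluted to ~10^6 cfu/mL and exposed to test compound at 1× and 10× MIC, with controls, at 37 °C for 24 h. Samples taken at 1, 6 and 24 h, serially diluted ten-fold in PBS, and spread on MHA. Plates incubated at 37 °C for 24 h and colonies counted. Surviving cfu/mL plotted against time with and without compound.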
# [4] = test system: clinical MDR S. aureus isolates (MRSA and VRSA); assay: MIC against clinical MDR S. aureus isolates, whole panel; type: cell-based, Staphylococcus aureus; settings: nine MRSA and three VRSA strains
# [5] = test system: S. aureus ATCC 29213 pre-formed biofilm; assay: Activity against pre-formed S. aureus biofilm; type: cell-based, Staphylococcus aureus; settings: 10× MIC, 24 h treatment, S. aureus ATCC 29213, compared to comparators
# Procedure, shortened: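 Overnight culture in 1% TSB, shaken at 180 RPM at 37 °C, diluted 1:100 in fresh TSB. Biofilm grown statically for 48 h at 37 °C under an adhesive foil lid for low oxygen. Planktonic cells removed with three PBS (pH 7.4) rinses. Refilled with TSB containing test compound, 24 h at 37 °C. Washed, heat-fixed at 60 °C for 1 h, stained with 0.06% crystal violet for 10 min, eluted with 30% acetic acid, absorbance read at 600 nm.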
Structure (SMILES),MIC (E. coli ATCC 25922) [µg/mL],MIC (S. aureus ATCC 29213 [1]) [µg/mL],MIC (K. pneumoniae BAA 1705) [µg/mL],MIC (A. baumannii BAA 1605) [µg/mL],Selectivity index with respect to S. aureus ATCC 29213 (SI) (Vero cells (ATCC CCL-81)),MIC (MRSA NRS 10100) [µg/mL],MIC (MRSA NRS 10119) [µg/mL],MIC (MRSA NRS 10129) [µg/mL],MIC (MRSA NRS 10186) [µg/mL],MIC (MRSA NRS 10191) [µg/mL],MIC (MRSA NRS 10192) [µg/mL],MIC (MRSA NRS 10193) [µg/mL],MIC (MRSA NRS 10194) [µg/mL],MIC (MRSA NRS 10198) [µg/mL],MIC (VRSA VRS 1) [µg/mL],MIC (VRSA VRS 4) [µg/mL],MIC (VRSA VRS 12) [µg/mL],MIC (S. aureus ATCC 29213 [2]) [µg/mL],also measured
"C[C@H]1COc2c(N3CCN(C)CC3)c(F)cc3c(=O)c(C(=O)O)cn1c23 [Levofloxacin, reference compound]",0.0156,0.25,64,8,>400,0.25,16,0.25,8,16,8,32,0.125,32,64,> 64,32,0.25,MIC of drug in the presence of “22” “B” (S. aureus ATCC 29213 [2]): 0.25 µg/mL; Inference (drug interaction) (S. aureus ATCC 29213 [2]): No interaction
"O=C(Nc1ccc(Br)c(C(F)(F)F)c1)c1ccccc1O [Compound 21, N-(4ʹ-bromo-3ʹ-(trifluoromethyl)phenyl)-2-hydroxybenzamide]",> 64,0.5,> 64,> 64,<10,,,,,,,,,,,,,,
"O=C(Nc1cccc(C(F)(F)F)c1)c1cc(Cl)ccc1O [Compound 23, 5-Chloro-N-(3ʹ-(trifluoromethyl)phenyl)-2-hydroxybenzamide]",> 64,0.5,> 64,> 64,<10,,,,,,,,,,,,,,
"O=C(Nc1cc(C(F)(F)F)cc(C(F)(F)F)c1)c1cc(Cl)ccc1O [IMD0354, N-[3,5-Bis(trifluoromethyl)phenyl]-5-chloro-2-hydroxybenzamide]",,,,,,,,,,,,,,,,,,,MIC (reported) (S. aureus): 0.25 µg/mL
"CN[C@H](CC(C)C)C(=O)N[C@H]1C(=O)N[C@@H](CC(N)=O)C(=O)N[C@H]2C(=O)N[C@H]3C(=O)N[C@H](C(=O)N[C@H](C(=O)O)c4cc(O)cc(O)c4-c4cc3ccc4O)[C@H](O)c3ccc(c(Cl)c3)Oc3cc2cc(c3O[C@@H]2O[C@H](CO)[C@@H](O)[C@H](O)[C@H]2O[C@H]2C[C@](C)(N)[C@H](O)[C@H](C)O2)Oc2ccc(cc2Cl)[C@H]1O [Vancomycin, reference compound]",,,,,,2,2,1,1,2,2,2,1,2,> 64,> 64,> 64,1,MIC of drug in the presence of “22” “B” (S. aureus ATCC 29213 [2]): 0.5 µg/mL; Inference (drug interaction) (S. aureus ATCC 29213 [2]): No interaction; cfu reduction in time–kill kinetics (S. aureus ATCC 29213 [3]): ~ 9 log10 cfu/mL
"O=C(Nc1ccc(Br)c(C(F)(F)F)c1)c1cc(Cl)ccc1O [Compound 22, 5-Chloro-N-(4ʹ-bromo-3ʹ-(trifluoromethyl)phenyl)-2-hydroxybenzamide]",> 64,0.25,> 64,> 64,,0.0625,0.0312,0.0625,0.0625,0.0625,0.0312,0.0625,0.0625,0.0625,0.0312,0.0625,0.0625,0.5,MIC against MRSA and VRSA isolates (range over the panel) [4]: 0.031 to 0.062 µg/mL; Type of killing in time–kill kinetics (in words) (S. aureus ATCC 29213 [3]; 1× and 10× MIC): concentration-dependent bactericidal activity; cfu reduction in time–kill kinetics (S. aureus ATCC 29213 [3]): ~ 8 log10 cfu/mL; Reduction in pre-formed biofilm [5]: more significant reduction (P < 0.0005)
"O=C(Nc1ccc(Br)cc1)c1cc(Cl)ccc1O [Compound 25, 5-Chloro-N-(4ʹ-bromophenyl)-2-hydroxybenzamide]",> 64,0.5,> 64,> 64,,0.5,0.25,0.5,0.5,0.5,0.5,0.5,0.5,0.5,0.5,0.5,0.5,,MIC against MRSA and VRSA isolates (range over the panel) [4]: 0.25 to 0.5 µg/mL
